Legend:
NADPH oxidase 4 = target: T1, NADPH oxidase 4 (Homo sapiens, UniProt Q9NPH5); test: Inhibition of human NOX4 overexpressed in T-REx-293 cell membrane assessed as ROS production by cell free assay in presence of NADPH; settings: in the assay text read “T-REx-293 cell membrane” for “human PMN cell membrane”
T1 sequence (Q9NPH5 whole entry): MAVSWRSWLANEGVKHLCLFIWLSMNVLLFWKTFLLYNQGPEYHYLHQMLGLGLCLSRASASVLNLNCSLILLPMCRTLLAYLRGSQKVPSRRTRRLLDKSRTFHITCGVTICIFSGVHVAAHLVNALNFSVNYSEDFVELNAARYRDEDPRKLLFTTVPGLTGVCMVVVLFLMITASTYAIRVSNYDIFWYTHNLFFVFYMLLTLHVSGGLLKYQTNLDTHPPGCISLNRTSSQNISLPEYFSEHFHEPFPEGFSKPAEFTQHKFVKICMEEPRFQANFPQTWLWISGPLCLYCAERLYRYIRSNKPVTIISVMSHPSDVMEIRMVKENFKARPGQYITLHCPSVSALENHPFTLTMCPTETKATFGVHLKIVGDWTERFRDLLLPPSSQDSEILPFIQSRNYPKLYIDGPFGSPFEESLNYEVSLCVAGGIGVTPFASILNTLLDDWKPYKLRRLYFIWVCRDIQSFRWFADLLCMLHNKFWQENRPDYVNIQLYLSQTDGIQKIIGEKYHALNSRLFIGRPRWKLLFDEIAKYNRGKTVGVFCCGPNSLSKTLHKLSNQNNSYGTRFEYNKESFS
Outline: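 hNOX4 T-REx-293 cells induced with tetracycline (1 μg/mL, 24 h), sonicated in sucrose/NaCl/EGTA PBS buffer pH 7.4, membranes taken from a sucrose gradient. NADPH-triggered ROS measured by Amplex Red/HRP in PBS, with compound at 1 nM–100 μM, 20 min at 37 °C. Ki by Cheng-Prusoff from ≥3 triplicate experiments.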

[1] = Intrinsic clearance in Sprague-Dawley rat liver microsomes assessed per mg of protein at 0.5 uM; assay type: ADME, Microsome
Outline: (§1)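 Phase I stability assay in pooled liver microsomes (human: male and female; rat: male Sprague-Dawley). Microsomes at 0.5 mg/mL final in 0.1 M phosphate pH 7.4. Compound 0.5 μM final, 0.25% DMSO. Preincubated at 37 °C, reaction started with 1 mM NADPH. Sampled at 0, 5, 15, 30 and 45 min, with a 45 min minus-NADPH control. Methanol quench with internal standard, LC/MS-MS, intrinsic clearance calculated.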

[2] = Permeability across human Caco-2 cell membrane at 10 uM after 2 hrs; assay type: ADME, cell-based
Outline: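 Caco-2 monolayers grown 20 days in DMEM, used when TEER >800 Ω·cm2. Dosed at 10 μM final in HBSS pH 6.5 with 1% DMSO, apical-to-basolateral and basolateral-to-apical. Incubated 2 h at 37 °C, both compartments sampled, LC-MS/MS with five-point calibration. Papp = (dQ/dt)/(C0A).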

Cytochrome P450 2C19 = Cytochrome P450 2C19 (Homo sapiens, UniProt P33261); test: Inhibition of human CYP2C19; assay type: ADME
Sequence of Cytochrome P450 2C19 (P33261 whole entry, canonical isoform): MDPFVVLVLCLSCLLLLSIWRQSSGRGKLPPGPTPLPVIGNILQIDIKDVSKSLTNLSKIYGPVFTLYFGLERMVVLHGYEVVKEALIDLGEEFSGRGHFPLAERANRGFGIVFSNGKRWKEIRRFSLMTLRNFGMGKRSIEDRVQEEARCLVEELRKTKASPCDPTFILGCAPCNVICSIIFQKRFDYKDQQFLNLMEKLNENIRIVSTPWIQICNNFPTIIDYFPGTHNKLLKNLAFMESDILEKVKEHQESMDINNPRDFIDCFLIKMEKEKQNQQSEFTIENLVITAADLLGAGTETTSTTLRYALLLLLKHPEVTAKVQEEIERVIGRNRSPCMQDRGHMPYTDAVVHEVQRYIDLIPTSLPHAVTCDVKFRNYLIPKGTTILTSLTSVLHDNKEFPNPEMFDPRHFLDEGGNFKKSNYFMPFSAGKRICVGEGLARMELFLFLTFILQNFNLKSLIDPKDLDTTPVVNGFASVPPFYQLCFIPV
Outline: (§2)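 Recombinant human CYP isoforms with isoform-specific probe substrates and NADPH. Compound at 0.1–25 μM, final DMSO 0.3%. Metabolites measured by mass spectrometry, except CYP1A2, which used a fluorescent metabolite. IC50 derived from the decrease in metabolite formation compared with vehicle control.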

[3] = Intrinsic clearance in human liver microsomes assessed as per mg of protein at 0.5 uM; assay type: ADME, Microsome; outline: as §1
Cytochrome P450 2C9 = Cytochrome P450 2C9 (Homo sapiens, UniProt P11712); test: Inhibition of human CYP2C9; assay type: ADME; outline: as §2
Sequence of Cytochrome P450 2C9 (P11712 whole entry): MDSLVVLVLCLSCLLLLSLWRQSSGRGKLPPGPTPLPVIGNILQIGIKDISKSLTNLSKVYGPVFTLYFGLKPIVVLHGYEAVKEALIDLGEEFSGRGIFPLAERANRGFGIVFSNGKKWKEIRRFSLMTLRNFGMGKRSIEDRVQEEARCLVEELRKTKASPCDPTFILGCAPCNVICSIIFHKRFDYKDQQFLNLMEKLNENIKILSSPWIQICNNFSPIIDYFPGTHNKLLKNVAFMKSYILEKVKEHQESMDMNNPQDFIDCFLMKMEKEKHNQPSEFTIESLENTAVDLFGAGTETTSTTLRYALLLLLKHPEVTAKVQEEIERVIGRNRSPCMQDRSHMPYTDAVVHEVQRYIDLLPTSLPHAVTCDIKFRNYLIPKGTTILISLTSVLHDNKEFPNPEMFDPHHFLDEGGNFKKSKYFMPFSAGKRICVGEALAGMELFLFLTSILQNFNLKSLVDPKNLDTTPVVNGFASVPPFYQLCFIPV

[4] = AUC (infinity) in Sprague-Dawley rat at 10 mg/kg, po; assay type: ADME, organism-based; design: time infinity, dose 10 mg/kg, route oral; settings: plasma
Outline: (§3)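 Parallel design with six male rats: three given 5 mg/kg iv in EDPW (10% EtOH, 10% DMA, 30% PG, 50% water), three given 10 mg/kg orally in aqueous 0.5% CMC with 0.25% Tween 20. Carotid cannula blood sampled up to 24 h. Plasma levels by LC/MS/MS (LLOQ 1.00 ng/mL). Noncompartmental analysis.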

[5] = Oral bioavailability in Sprague-Dawley rat at 10 mg/kg; assay type: ADME, organism-based; settings: in vivo
Outline: (§4)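 Parallel design in male rats, three per group. Group 1: 5 mg/kg iv in EDPW (10% EtOH, 10% DMA, 30% PG, 50% water). Group 2: 10 mg/kg oral in aqueous 0.5% CMC with 0.25% Tween 20. Carotid cannula blood drawn up to 24 h. Plasma measured by LC/MS/MS (LLOQ 1.00 ng/mL), noncompartmental analysis.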

[6] = Cmax in Sprague-Dawley rat at 10 mg/kg, po; assay type: ADME, organism-based; design: dose 10 mg/kg, route oral; settings: in vivo; outline: as §3
[7] = Tmax in Sprague-Dawley rat at 10 mg/kg, po; assay type: ADME, organism-based; design: dose 10 mg/kg, route oral; settings: in vivo; outline: as §4
[8] = Half life in Sprague-Dawley rat at 10 mg/kg, po; assay type: ADME, organism-based; design: dose 10 mg/kg, route oral; settings: in vivo; outline: as §3
[9] = AUC (infinity) in Sprague-Dawley rat at 5 mg/kg, iv; assay type: ADME, organism-based; design: time infinity, dose 5 mg/kg, route intravenous; settings: plasma; outline: as §3
[10] = Cmax in Sprague-Dawley rat at 5 mg/kg, iv; assay type: ADME, organism-based; design: dose 5 mg/kg, route intravenous; settings: in vivo; outline: as §3
[11] = Clearance in Sprague-Dawley rat at 10 mg/kg, po; assay type: ADME, organism-based; design: dose 10 mg/kg, route oral; settings: in vivo; outline: as §3
[12] = Half life in Sprague-Dawley rat at 5 mg/kg, iv; assay type: ADME, organism-based; design: dose 5 mg/kg, route intravenous; settings: in vivo; outline: as §3
[13] = Clearance in Sprague-Dawley rat at 5 mg/kg, iv; assay type: ADME, organism-based; design: dose 5 mg/kg, route intravenous; settings: in vivo; outline: as §3
[14] = Volume of distribution at steady state in Sprague-Dawley rat at 5 mg/kg, iv; assay type: ADME, organism-based; design: dose 5 mg/kg, route intravenous; settings: in vivo, read-out: Vdss; outline: as §4
Cytochrome P450 2C8 = Cytochrome P450 2C8 (Homo sapiens, UniProt P10632); test: Inhibition of human CYP2C8; assay type: ADME; outline: as §2
Sequence of Cytochrome P450 2C8 (P10632 whole entry): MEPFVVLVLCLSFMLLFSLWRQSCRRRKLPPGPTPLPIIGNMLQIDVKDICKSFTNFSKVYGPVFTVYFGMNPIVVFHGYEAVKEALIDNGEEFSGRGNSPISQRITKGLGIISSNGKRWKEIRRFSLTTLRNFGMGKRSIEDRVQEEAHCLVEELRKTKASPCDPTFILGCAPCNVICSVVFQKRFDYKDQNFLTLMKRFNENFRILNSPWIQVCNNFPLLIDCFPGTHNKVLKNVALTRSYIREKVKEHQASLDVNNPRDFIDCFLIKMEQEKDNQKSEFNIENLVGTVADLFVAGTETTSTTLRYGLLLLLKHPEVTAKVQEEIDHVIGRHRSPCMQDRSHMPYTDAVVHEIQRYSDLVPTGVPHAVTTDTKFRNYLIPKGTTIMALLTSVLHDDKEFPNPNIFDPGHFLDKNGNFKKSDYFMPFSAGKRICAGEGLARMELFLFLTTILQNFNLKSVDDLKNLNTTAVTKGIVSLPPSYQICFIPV

Cytochrome P450 3A4 = Cytochrome P450 3A4 (Homo sapiens, UniProt P08684); test: Inhibition of human CYP3A4; assay type: ADME; outline: as §2
Sequence of Cytochrome P450 3A4 (P08684 whole entry): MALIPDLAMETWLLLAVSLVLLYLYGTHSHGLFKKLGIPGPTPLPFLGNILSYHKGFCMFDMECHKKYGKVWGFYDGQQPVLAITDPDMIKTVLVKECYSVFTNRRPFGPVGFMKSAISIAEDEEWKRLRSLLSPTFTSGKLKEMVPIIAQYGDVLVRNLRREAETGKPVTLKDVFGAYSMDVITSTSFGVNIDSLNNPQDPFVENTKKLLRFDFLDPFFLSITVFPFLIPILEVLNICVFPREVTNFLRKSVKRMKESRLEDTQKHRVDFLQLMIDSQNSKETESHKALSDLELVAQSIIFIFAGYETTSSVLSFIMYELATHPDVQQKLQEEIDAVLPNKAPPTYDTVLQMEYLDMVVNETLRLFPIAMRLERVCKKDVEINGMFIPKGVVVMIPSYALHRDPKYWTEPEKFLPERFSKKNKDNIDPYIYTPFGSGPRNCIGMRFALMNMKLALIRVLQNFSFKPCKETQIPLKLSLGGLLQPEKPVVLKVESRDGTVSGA

NADPH oxidase 2 = NADPH oxidase 2 (Homo sapiens, UniProt P04839); test: Inhibition of human NOX2 overexpressed in […] cell membrane assessed as ROS production by cell free assay in presence of NADPH
Sequence of NADPH oxidase 2 (P04839 whole entry): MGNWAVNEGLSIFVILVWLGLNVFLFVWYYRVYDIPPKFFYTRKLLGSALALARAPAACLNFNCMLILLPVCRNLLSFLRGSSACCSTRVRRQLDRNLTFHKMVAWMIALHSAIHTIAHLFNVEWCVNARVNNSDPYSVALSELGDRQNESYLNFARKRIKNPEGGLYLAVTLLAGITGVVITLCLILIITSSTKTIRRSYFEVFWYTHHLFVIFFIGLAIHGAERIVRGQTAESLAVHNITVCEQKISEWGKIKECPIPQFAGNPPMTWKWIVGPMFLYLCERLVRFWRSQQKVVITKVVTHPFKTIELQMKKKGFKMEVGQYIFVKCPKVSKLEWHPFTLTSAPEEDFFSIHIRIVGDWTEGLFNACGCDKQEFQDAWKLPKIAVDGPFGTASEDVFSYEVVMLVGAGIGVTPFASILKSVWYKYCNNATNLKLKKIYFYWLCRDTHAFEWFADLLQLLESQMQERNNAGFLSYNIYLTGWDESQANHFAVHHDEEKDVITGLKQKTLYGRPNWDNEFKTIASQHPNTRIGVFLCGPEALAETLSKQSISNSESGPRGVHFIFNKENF
Outline: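 Nox2 source: membranes from human polymorphonuclear cells, sonicated and collected at the 17/40% sucrose interface. ROS read by Amplex Red/HRP in PBS after NADPH addition, with compound at 1 nM–100 μM for 20 min at 37 °C. Background taken without membranes or agonist. Ki via Cheng-Prusoff, mean of ≥3 experiments in triplicate.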

[15] = target: Xanthine dehydrogenase/oxidase (Homo sapiens, UniProt P47989); test: Inhibition of xanthine oxidase by in vitro enzymatic assay in presence of xanthine
Sequence of Xanthine dehydrogenase/oxidase (P47989 whole entry): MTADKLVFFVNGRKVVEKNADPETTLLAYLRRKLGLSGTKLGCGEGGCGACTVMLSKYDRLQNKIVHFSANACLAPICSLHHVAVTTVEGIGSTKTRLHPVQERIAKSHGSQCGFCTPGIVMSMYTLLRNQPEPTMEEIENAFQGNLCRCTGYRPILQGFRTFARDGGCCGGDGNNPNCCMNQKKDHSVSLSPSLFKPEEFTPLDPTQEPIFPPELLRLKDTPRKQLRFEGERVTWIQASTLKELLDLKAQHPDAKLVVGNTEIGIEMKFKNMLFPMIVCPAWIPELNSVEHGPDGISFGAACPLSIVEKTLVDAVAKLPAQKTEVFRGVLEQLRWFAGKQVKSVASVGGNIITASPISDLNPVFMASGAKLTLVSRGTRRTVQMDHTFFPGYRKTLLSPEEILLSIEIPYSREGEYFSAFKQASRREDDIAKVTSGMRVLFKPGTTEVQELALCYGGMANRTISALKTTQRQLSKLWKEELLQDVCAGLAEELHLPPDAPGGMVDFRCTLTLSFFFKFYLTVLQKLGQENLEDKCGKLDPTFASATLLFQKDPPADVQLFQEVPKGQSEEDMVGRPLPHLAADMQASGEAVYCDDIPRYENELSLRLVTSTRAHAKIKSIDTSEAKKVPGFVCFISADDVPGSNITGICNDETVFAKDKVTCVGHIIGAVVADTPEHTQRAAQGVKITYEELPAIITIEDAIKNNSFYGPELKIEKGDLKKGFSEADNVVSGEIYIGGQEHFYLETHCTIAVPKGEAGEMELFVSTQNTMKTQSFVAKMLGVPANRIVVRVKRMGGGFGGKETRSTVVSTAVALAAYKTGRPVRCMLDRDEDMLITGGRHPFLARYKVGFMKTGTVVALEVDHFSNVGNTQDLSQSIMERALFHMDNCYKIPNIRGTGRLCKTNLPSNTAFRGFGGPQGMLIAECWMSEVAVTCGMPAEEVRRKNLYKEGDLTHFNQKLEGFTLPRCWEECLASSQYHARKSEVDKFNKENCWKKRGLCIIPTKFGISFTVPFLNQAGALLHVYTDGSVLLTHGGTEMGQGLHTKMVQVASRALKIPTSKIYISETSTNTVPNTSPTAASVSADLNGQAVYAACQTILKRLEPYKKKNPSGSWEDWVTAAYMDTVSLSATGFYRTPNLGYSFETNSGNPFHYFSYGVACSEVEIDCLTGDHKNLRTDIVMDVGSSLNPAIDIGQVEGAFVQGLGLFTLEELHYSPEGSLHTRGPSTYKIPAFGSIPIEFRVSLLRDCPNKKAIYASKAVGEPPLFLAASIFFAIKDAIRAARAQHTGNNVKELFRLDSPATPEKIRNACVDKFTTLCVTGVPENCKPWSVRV
Outline: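 Cell-free Amplex Red read-out: xanthine oxidase incubated in PBS with Amplex Red, HRP and cofactors; ROS production started by adding xanthine. Compound at rising concentrations from 1 nM to 100 μM, 20 min at 37 °C, then read on a plate reader. Background taken without enzyme or without agonist. Ki by Cheng-Prusoff, mean of at least three experiments run in triplicate.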

Rattus norvegicus = test: Hepatic blood flow in Sprague-Dawley rat at 5 mg/kg, iv; assay type: ADME, organism-based, Liver; design: dose 5 mg/kg, route intravenous; settings: in vivo
[16] = AUC (infinity) in Sprague-Dawley rat at 1 mg/kg, iv; assay type: ADME, organism-based; design: time infinity, dose 1 mg/kg, route intravenous; settings: plasma
[17] = AUC (infinity) in Sprague-Dawley rat at 5 mg/kg, sc; assay type: ADME, organism-based; design: time infinity, dose 5 mg/kg, route subcutaneous; settings: plasma
[18] = Cmax in Sprague-Dawley rat at 1 mg/kg, iv; assay type: ADME, organism-based; design: dose 1 mg/kg, route intravenous; settings: in vivo
[19] = Tmax in Sprague-Dawley rat at 1 mg/kg, iv; assay type: ADME, organism-based; design: dose 1 mg/kg, route intravenous; settings: in vivo
[20] = Half life in Sprague-Dawley rat at 1 mg/kg, iv; assay type: ADME, organism-based; design: dose 1 mg/kg, route intravenous; settings: in vivo
[21] = Clearance in Sprague-Dawley rat at 1 mg/kg, iv; assay type: ADME, organism-based; design: dose 1 mg/kg, route intravenous; settings: in vivo
[22] = Volume of distribution at steady state in Sprague-Dawley rat at 1 mg/kg, iv; assay type: ADME, organism-based; design: dose 1 mg/kg, route intravenous; settings: in vivo, read-out: Vdss
[23] = Bioavailability in Sprague-Dawley rat at 5 mg/kg, sc; assay type: ADME, organism-based; settings: in vivo
[24] = Cmax in Sprague-Dawley rat at 5 mg/kg, sc; assay type: ADME, organism-based; design: dose 5 mg/kg, route subcutaneous; settings: in vivo
[25] = Tmax in Sprague-Dawley rat at 5 mg/kg, sc; assay type: ADME, organism-based; design: dose 5 mg/kg, route subcutaneous; settings: in vivo
[26] = Half life in Sprague-Dawley rat at 5 mg/kg, sc; assay type: ADME, organism-based; design: dose 5 mg/kg, route subcutaneous; settings: in vivo

Ki (NADPH oxidase 4) [nM] | microsomal CLint at 0.5 µM [1] [µL/min/mg] | Papp at 2 h, 10 µM [2] [×10⁻⁶ cm/s] | IC50 (Cytochrome P450 2C19) [nM] | microsomal CLint at 0.5 µM [3] [µL/min/mg] | IC50 (Cytochrome P450 2C9) [nM] | AUC(0-inf) [4] [ng·h/mL] | bioavailability [5] [%] | Cmax [6] [ng/mL] | Tmax [7] [min] | half-life [8] [min] | Compound | also measured
165 | 248 | 39.9 | 13000 | 96.4 | 900 | – | – | – | – | – | COCCCn1c(CN(C)Cc2ccccc2)c2c(=O)n(-c3ccc(F)cc3Cl)[nH]c2cc1=O | –
114 | 125 | 35.5 | – | 49.3 | – | 3630 | 28 | 558 | 70.2 | 182 | Cn1c(COc2ccc(F)cc2)c2c(=O)n(-c3ccccc3Cl)[nH]c2cc1=O | AUC(0-inf) [9]: 6530 ng·h/mL; Cmax [10]: 30400 ng/mL; CL/F [11]: 48.7 mL/min/kg; half-life [12]: 208 min; clearance [13]: 12.8 mL/min/kg; Vd [14]: 0.8 L/kg
151 | 78 | 4.6 | 6500 | 76.3 | 4100 | – | – | – | – | – | CN(Cc1c2c(=O)n(-c3ccccc3Cl)[nH]c2cc(=O)n1Cc1ccncc1)c1ccccc1 | IC50 (Cytochrome P450 2C8): 3600 nM; IC50 (Cytochrome P450 3A4): 1100 nM
373 | 97.1 | 79.2 | – | – | – | 417 | 22 | 575 | 15 | 72 | Cc1c2c(=O)n(-c3ccccc3)[nH]c2cc(=O)n1Cc1cccnc1 | Ki (NADPH oxidase 2): 4720 nM; Ki [15]: > 30000 nM; QH (Rattus norvegicus): 55 mL/min/kg; AUC(0-inf) [16]: 196 ng·h/mL; AUC(0-inf) [17]: 815 ng·h/mL; Cmax [18]: 271 ng/mL; Tmax [19]: 4.8 min; half-life [20]: 24 min; clearance [21]: 85.2 mL/min/kg; Vd [22]: 2.36 L/kg; bioavailability [23]: 87%; Cmax [24]: 678 ng/mL; Tmax [25]: 30 min; half-life [26]: 42 min

Reference: ChEMBL document CHEMBL1275350, “First in class, potent, and orally bioavailable NADPH oxidase isoform 4 (Nox4) inhibitors for the treatment of idiopathic pulmonary fibrosis” (J Med Chem, 2010)
